These results are taken from ChEMBL document CHEMBL1139999, “Discovery of pyrazine carboxamide CB1 antagonists: the introduction of a hydroxyl group improves the pharmaceutical properties and in vivo efficacy of the series” (Bioorg Med Chem Lett, 2007).

The target in series [1] is T1, Cannabinoid receptor 1 (Homo sapiens, UniProt P21554). The experiment in a line: Binding affinity to human CB1 receptor.
Series [2] in a line: Aqueous solubility at pH 6.5. Type of series: physicochemical.
Series [3] has as its system Rattus norvegicus. The series can be described thus: Reduction in feeding in food deprived Sprague-Dawley rat feeding model at 10 mg/kg, po after 2 hrs. Type of series: functional. Set-up: scale not given: the % may be the effect or the level left. A digest of the protocol: (§1)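 Rats were fasted and then dosed orally at 10 mg/kg. Food was reintroduced 30 min after dosing, and refeeding was quantified versus vehicle-treated animals at 2, 4 and 24 h post-dose. Locomotor activity was also monitored.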

In series [4] the test system is Rattus norvegicus. The experiment in a line: Reduction in feeding in food deprived Sprague-Dawley rat feeding model at 10 mg/kg, po after 4 hrs. On the set-up: scale not given: the % may be the effect or the level left. Type of series: functional. A digest of the protocol:
as §1

The test system of series [5] is Rattus norvegicus. The series can be described thus: Reduction in feeding in food deprived Sprague-Dawley rat feeding model at 10 mg/kg, po after 24 hrs. The class given is functional. Set-up: scale not given: the % may be the effect or the level left. A digest of the protocol: as §1
For series [6], the system named is Rattus norvegicus. The series can be described thus: Change in food intake in Sprague-Dawley rat at 10 mg/kg, po. Type of series: functional, organism-based. On the set-up: dose 10 mg/kg. A digest of the protocol: (§2)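 Ad libitum-fed rats trained to operate a lever to obtain food were dosed orally at 10 or 30 mg/kg. Cumulative food intake was measured at 4 h versus vehicle-treated controls, with significance testing (p < 0.05).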

For series [7], the system named is Rattus norvegicus. The series can be described thus: Change in food intake in Sprague-Dawley rat at 30 mg/kg, po after 4 hrs. Type of series: functional. A digest of the protocol:
as §2

Series [8] can be described thus: Average Tmax in Sprague-Dawley rat at 10 mg/kg, po. Type of series: ADME, organism-based. Set-up: dose 10 mg/kg, route oral. Particulars: in vivo. A digest of the protocol: (§3)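 Oral PK in male Sprague-Dawley rats dosed at 10 mg/kg. Plasma sampled over 0–4 h for AUC(0–4h) and Tmax. Brain and plasma concentrations were taken at 4 h to give the brain/plasma ratio. Values are averages of n = 2 rats.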

Series [9] can be described thus: AUC(0 to 4 hrs) in Sprague-Dawley rat at 10 mg/kg, po. Type of series: ADME, organism-based. On the set-up: time < 4 hr, dose 10 mg/kg, route oral. Particulars: plasma. A digest of the protocol:
as §3

Series [10] in a line: Drug level in Sprague-Dawley rat brain at 10 mg/kg, po after 4 hrs. Type of series: ADME, organism-based. On the set-up: dose 10 mg/kg, route oral. Particulars: read-out: Drug uptake. A digest of the protocol:
as §3

Series [11] in a line: Ratio of drug level in brain to plasma in Sprague-Dawley rat at 10 mg/kg, po after 4 hrs. Type of series: ADME, organism-based. Particulars: read-out: BPR. On the set-up: dose 10 mg/kg, route oral. A digest of the protocol: as §3
Series [12] has as its target Cannabinoid receptor 1 (Rattus norvegicus, UniProt P20272). The series can be described thus: Binding affinity to rat CB1 receptor.
The target of series [13] is T1, Cannabinoid receptor 1. The experiment in a line: Binding affinity to human CB1 receptor at 13 uM.
Series [14] is described as follows: Average Tmax in Sprague-Dawley rat at 30 mg/kg, po. The class given is ADME, organism-based. Set-up: dose 30 mg/kg, route oral. Particulars: in vivo. A digest of the protocol: (§4)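 Male Sprague–Dawley rats dosed orally at 30 mg/kg as a suspension in 0.5% Methocel/1% Tween 80/water. Plasma and brain levels measured, with brain concentration and brain/plasma ratio taken at 4 h. AUC covers 0–4 h. Values are averages of n = 2 rats.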

Series [15] can be described thus: AUC(0 to 4 hrs) in Sprague-Dawley rat at 30 mg/kg, po. Set-up: time < 4 hr, dose 30 mg/kg, route oral. Particulars: plasma. Type of series: ADME, organism-based. A digest of the protocol: as §4
Series [16] in a line: Drug level in Sprague-Dawley rat brain at 30 mg/kg, po after 4 hrs. Set-up: dose 30 mg/kg, route oral. The class given is ADME, organism-based. Particulars: read-out: Drug uptake. A digest of the protocol:
as §4

Series [17] is described as follows: Ratio of drug level in brain to plasma in Sprague-Dawley rat at 30 mg/kg, po after 4 hrs. Type of series: ADME, organism-based. Particulars: read-out: Drug uptake. On the set-up: dose 30 mg/kg, route oral. A digest of the protocol: as §4

Values after ≈ are worked out from the molar mass of the structure shown. Active and inactive are the calls of the source. The rule behind the calls is not given here.

T1 sequence (P21554 whole entry): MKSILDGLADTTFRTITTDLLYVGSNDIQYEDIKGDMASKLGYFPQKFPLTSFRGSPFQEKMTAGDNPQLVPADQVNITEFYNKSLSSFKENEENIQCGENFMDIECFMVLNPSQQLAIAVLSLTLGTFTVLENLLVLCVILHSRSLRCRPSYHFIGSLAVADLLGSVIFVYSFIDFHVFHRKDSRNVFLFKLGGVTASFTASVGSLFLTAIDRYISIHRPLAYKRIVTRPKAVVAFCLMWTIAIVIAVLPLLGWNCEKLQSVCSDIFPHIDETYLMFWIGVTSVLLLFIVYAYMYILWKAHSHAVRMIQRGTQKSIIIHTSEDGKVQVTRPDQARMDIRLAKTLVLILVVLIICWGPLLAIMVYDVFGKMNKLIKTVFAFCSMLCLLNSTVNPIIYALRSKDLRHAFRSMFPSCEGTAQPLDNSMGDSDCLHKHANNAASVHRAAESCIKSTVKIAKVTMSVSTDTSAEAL
Chain of Cannabinoid receptor 1 (Rattus norvegicus, UniProt P20272) (P20272 whole entry): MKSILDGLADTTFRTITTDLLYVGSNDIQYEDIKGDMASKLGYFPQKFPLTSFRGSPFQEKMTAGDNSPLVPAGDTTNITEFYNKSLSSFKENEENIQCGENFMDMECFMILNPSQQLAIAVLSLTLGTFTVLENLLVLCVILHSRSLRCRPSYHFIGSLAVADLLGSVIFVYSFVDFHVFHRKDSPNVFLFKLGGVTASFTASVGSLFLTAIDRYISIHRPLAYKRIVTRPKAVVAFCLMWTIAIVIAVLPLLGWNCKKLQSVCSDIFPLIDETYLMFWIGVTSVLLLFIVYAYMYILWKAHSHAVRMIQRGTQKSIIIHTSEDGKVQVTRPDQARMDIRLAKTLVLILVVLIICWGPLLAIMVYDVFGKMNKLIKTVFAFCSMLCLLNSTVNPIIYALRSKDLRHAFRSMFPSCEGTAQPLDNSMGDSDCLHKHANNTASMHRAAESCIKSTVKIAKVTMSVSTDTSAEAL

As a reminder, the Ki is a dissociation constant, usually derived from enzyme kinetics or from competition with a known ligand. `Cc1ccc(-c2ncc(C(=O)N[C@@H]3CCCC[C@@H]3CO)nc2-c2ccc(C)cc2)cc1` came in with a Ki at Cannabinoid receptor 1 [1] of 167 nM.

With `Cc1ccc(-c2ncc(C(=O)N[C@@H](CO)C(C)C)nc2-c2ccc(C)cc2)cc1`, the Ki at Cannabinoid receptor 1 [1] is 316 nM.

The compound `Cc1ccc(-c2ncc(C(=O)NC(C)CCc3ccccc3)nc2-c2ccc(C)cc2)cc1` (configuration not stated) showed a Ki on Cannabinoid receptor 1 [1] of 5 nM.

On Cannabinoid receptor 1 [1], `Cc1ccc(-c2ncc(C(=O)N[C@@H]3CCCC[C@H]3CO)nc2-c2ccc(C)cc2)cc1` returned an inhibition constant (Ki) of 50 nM. On the same count and under the same terms, the figure for `Cc1ccc(-c2ncc(C(=O)NC(C)COc3c(C)cccc3C)nc2-c2ccc(C)cc2)cc1` (configuration not stated) is 39 nM. In general, solubility refers to the concentration that dissolves in the medium under given conditions. Regarding `CC(C)C[C@@H](COP(=O)(O)O)NC(=O)c1cnc(-c2ccc(Cl)cc2)c(-c2ccc(Cl)cc2)n1`, the concentration in solution in series [2] (solubility) was 430 µg/mL (≈ 820 µM). On Cannabinoid receptor 1 [1], `Cc1ccc(-c2ncc(C(=O)NCC3CC3)nc2-c2ccc(C)cc2)cc1` returned a Ki of 178 nM. On to `Cc1ccc(-c2ncc(C(=O)NCCCN(C)c3ccccc3)nc2-c2ccc(C)cc2)cc1`, for which the inhibitory constant (Ki) at Cannabinoid receptor 1 [1] was 25 nM. The compound `CNC(=O)c1cnc(-c2ccc(C)cc2)c(-c2ccc(C)cc2)n1` showed a Ki at Cannabinoid receptor 1 [1] of 3850 nM. The compound `CCCC(CO)NC(=O)c1cnc(-c2ccc(C)cc2)c(-c2ccc(C)cc2)n1` (configuration not stated) displayed a Ki on Cannabinoid receptor 1 [1] of 158 nM.

In general, Tmax refers to the time from dosing to the highest level. As usually defined, the AUC(0-t) is exposure summed from dosing to a finite time, without extrapolation to infinity. On to `Cc1ccc(-c2ncc(C(=O)N[C@H](CO)CC(C)C)nc2-c2ccc(C)cc2)cc1`, for which the Ki at Cannabinoid receptor 1 [1] turned out to be 45 nM; at Cannabinoid receptor 1 [12], 35 nM. Further, the Activity in the series with Rattus norvegicus [3] is recorded as 37%; in the series on Rattus norvegicus [4], 32%; in the series with Rattus norvegicus [5] it was 16%; in the series with Rattus norvegicus [7], 34%. For the same compound, in the series on Rattus norvegicus [6], the result was inactive. Moreover, the Tmax in series [8] came out at 1 h. The same compound yielded an AUC(0-t) at 4 h in [9] of 0.541 µM·h. Moreover, in series [10], the concentration at 4 h is 306 nM. For the same compound, in [11], the Kp at 4 h came to 3.

What is called inhibition is the percentage by which the read-out fell short of the control. `Cc1ccc(-c2ncc(C(=O)NC3CCNC3=O)nc2-c2ccc(C)cc2)cc1` (configuration not stated) gave an inhibition at Cannabinoid receptor 1 [13] of 46%. The compound `Cc1ccc(-c2ncc(C(=O)NCCO)nc2-c2ccc(C)cc2)cc1` had an inhibitory constant (Ki) at Cannabinoid receptor 1 [1] of 8430 nM. Regarding `Cc1ccc(-c2ncc(C(=O)N(C)Cc3ccccc3)nc2-c2ccc(C)cc2)cc1`, the inhibitory constant (Ki) at Cannabinoid receptor 1 [1] was found to be 110 nM. For the compound `Cc1ccc(-c2ncc(C(=O)NC3Cc4ccccc4C3O)nc2-c2ccc(C)cc2)cc1` (configuration not stated), the Ki at Cannabinoid receptor 1 [1] worked out at 33 nM. For `CCC(COCc1ccccc1)NC(=O)c1cnc(-c2ccc(C)cc2)c(-c2ccc(C)cc2)n1` (configuration not stated), on Cannabinoid receptor 1 [1], affinity was put at a Ki of 203 nM.

Take `Cc1ccc(-c2ncc(C(=O)N[C@H](CO)C(C)C)nc2-c2ccc(C)cc2)cc1`: the Ki on Cannabinoid receptor 1 [1] amounted to 237 nM. As to `Cc1ccc(-c2ncc(C(=O)N[C@@H]3CCCC[C@@H]3O)nc2-c2ccc(C)cc2)cc1`, at Cannabinoid receptor 1 [1], affinity was put at a Ki of 300 nM. Consider `Cc1ccc(-c2ncc(C(=O)N[C@H]3CC[C@H](O)CC3)nc2-c2ccc(C)cc2)cc1`, for which the inhibition at Cannabinoid receptor 1 [13] was found to be 54%. On Cannabinoid receptor 1 [1], `Cc1ccc(-c2ncc(C(=O)NCCOc3ccccc3)nc2-c2ccc(C)cc2)cc1` gave a Ki of 631 nM. Take `Cc1ccc(-c2ncc(C(=O)NCCCc3ccccc3)nc2-c2ccc(C)cc2)cc1`: the results for the inhibition constant (Ki) at Cannabinoid receptor 1 [1] and on Cannabinoid receptor 1 [12] were 18 nM and 80 nM, respectively. Further, the Tmax in series [14] worked out at 2 h. The AUC(0-t) at 4 h in series [15] came to 0.256 µM·h. In addition, in [16], the concentration at 4 h was found to be 34 nM. Besides, the Kp at 4 h in [17] came to 0.4. On Cannabinoid receptor 1 [1], `Cc1ccc(-c2ncc(C(=O)Nc3ccccc3)nc2-c2ccc(C)cc2)cc1` registered a Ki of 509 nM. `Cc1ccc(-c2ncc(C(=O)N[C@@H](C(N)=O)c3ccccc3)nc2-c2ccc(C)cc2)cc1` came in with a Ki at Cannabinoid receptor 1 [1] of 238 nM.

Turning to `Cc1ccc(-c2ncc(C(=O)NCC3CCCCC3)nc2-c2ccc(C)cc2)cc1`, the Ki at Cannabinoid receptor 1 [1] came to 59 nM. Regarding `CC(C)C[C@@H](CO)NC(=O)c1cnc(-c2ccc(Cl)cc2)c(-c2ccc(Cl)cc2)n1`, the Ki on Cannabinoid receptor 1 [1] is 14 nM; on Cannabinoid receptor 1 [12], 30 nM. In addition, in series [8], the Tmax was 1 h. Further, the AUC(0-t) at 4 h in [9] came out at 0.736 µM·h. In addition, the concentration at 4 h in series [10] worked out at 491 nM. Moreover, the Kp at 4 h in series [11] was determined as 3.1.

On Cannabinoid receptor 1 [1], `Cc1ccc(-c2ncc(C(=O)NN3CCCCC3)nc2-c2ccc(C)cc2)cc1` registered a Ki of 53 nM. Consider `Cc1ccc(-c2ncc(C(=O)NC(C)C)nc2-c2ccc(C)cc2)cc1`, for which the Ki at Cannabinoid receptor 1 [1] is 656 nM. Same read-out and setting: as for `Cc1ccc(-c2ncc(C(=O)N[C@@H](CC(C)C)C(N)=O)nc2-c2ccc(C)cc2)cc1`, the figure is 105 nM. Regarding `Cc1ccc(-c2ncc(C(=O)N3CCNC(=O)C3)nc2-c2ccc(C)cc2)cc1`, at Cannabinoid receptor 1 [13], the inhibition was determined as 29%. In turn, `Cc1ccc(-c2ncc(C(=O)N[C@@H](CO)CC(C)C)nc2-c2ccc(C)cc2)cc1` returned a Ki at Cannabinoid receptor 1 [1] of 460 nM. `CCNC(=O)c1cnc(-c2ccc(C)cc2)c(-c2ccc(C)cc2)n1` displayed a Ki at Cannabinoid receptor 1 [1] of 2380 nM. `Cc1ccc(-c2ncc(C(=O)N3CCC(O)CC3)nc2-c2ccc(C)cc2)cc1` showed an inhibition at Cannabinoid receptor 1 [13] of 38%.
